Compound activity from PubChem.
Rows were chosen to be rich in hits. Some 2.5% of all compounds tested hit in one or more screens of this group.
SIAE primary = inhibitors of human sialic acid acetylesterase SIAE; Q9HAT2; SIAE FP-Rh probe binding, fluorescence polarization; inhibition, % at 9.66 µM; 370,000 compounds, 0.69% hits; AID 1053197;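 active = inhibition above a cutoff: mean of compounds within the control limits plus 3 SD of those, cut at about 17% in these data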;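 also: 0% = plate median of compound wells and 100% = probe without SIAE protein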
TCR CD3 inh = blocks the human TCR-CD3 interaction; TAMRA-labeled TCR probe fluorescence, biochemical; inhibition, % at 9.4 µM; 360,000 compounds, 0.37% hits; AID 651800;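 also: recombinant mutant TCR 2C K166C tagged with TAMRA read by polarization; 0% = receptor in buffer alone and 100% = receptor with positive control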
HTRA1 inhibitor = blocks human HTRA1 serine peptidase; recombinant HTRA1, FP-rhodamine activity-based probe, fluorescence polarization; 340,000 compounds, 0.5% hits; inhibition, % at 5.96 µM; in the data active = inhibition above about 36%;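 also: 0% = enzyme with DMSO and 100% = wells lacking enzyme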
Target sequence (Q92743 whole entry, looked up): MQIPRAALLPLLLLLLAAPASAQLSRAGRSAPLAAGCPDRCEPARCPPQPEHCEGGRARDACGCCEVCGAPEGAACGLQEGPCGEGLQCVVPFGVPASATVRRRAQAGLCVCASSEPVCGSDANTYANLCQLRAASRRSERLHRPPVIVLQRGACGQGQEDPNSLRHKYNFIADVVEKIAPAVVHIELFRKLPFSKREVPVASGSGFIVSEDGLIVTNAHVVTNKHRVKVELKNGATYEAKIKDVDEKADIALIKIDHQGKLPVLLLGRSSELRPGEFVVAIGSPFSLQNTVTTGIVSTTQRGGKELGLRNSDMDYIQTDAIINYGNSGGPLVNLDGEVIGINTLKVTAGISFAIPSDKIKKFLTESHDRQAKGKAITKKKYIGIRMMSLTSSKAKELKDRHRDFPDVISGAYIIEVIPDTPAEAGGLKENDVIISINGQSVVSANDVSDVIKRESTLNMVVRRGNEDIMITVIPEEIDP
rCAG RNA binder = binds r(CAG) RNA repeats. inhibition, % at 3 µM. 370,000 compounds, 1.3% hits. AID 651821. r(CAG) RNA repeat, TO-PRO-1 dye displacement fluorescence;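 active = inhibition above the plate cutoff, the mean of all test compounds on that plate plus 3 SD, cut at about 35% in these data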;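 also: 0% = DMSO alone and 100% = 100 µM mitoxantrone as full dye displacement; higher means more dye released from RNA so lower well fluorescence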
mABHD4 FP = ABHD4 (mouse) inhibition, primary FP screen. Q8VD66. purified mABHD4, FP-Rh probe fluorescence polarization. 370,000 compounds, 0.54% hits. inhibition, % at 8.92 µM;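 active = inhibition exceeding the mean over every tested compound plus 3 SD, cut at about 30% in these data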;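 also: 0% = plate median of compound wells and 100% = S159A mutant with DMSO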
Target sequence (Q8VD66 whole entry, looked up): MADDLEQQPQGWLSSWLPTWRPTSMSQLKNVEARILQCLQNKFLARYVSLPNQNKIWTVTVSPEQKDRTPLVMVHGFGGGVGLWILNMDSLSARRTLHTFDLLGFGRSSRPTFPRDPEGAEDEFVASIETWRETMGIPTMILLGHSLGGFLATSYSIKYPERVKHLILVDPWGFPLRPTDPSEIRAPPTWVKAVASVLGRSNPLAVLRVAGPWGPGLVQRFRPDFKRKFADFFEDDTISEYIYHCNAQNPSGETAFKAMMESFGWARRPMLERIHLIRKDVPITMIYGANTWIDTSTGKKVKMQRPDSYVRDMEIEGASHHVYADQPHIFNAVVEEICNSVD
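assay system = mABHD4 protein | compound dosing = single nominal dose of 8.92 µM, 0.89% DMSO final | read-out basis = percent inhibition of probe binding, normalized to plate controls | schedule = Enzyme–compound pre-incubation 45 min, then probe 60 min, both 25 °C | detection = fluorescence polarization, excitation 525 nm, emission 598 nm, BODIPY TMR filters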
HTRA1 inh conf = confirmation of human HTRA1 inhibitors; 1,600 compounds, 66% hits; recombinant HTRA1, FP-rhodamine activity-based probe, fluorescence polarization; inhibition, % at 5.96 µM; shares compounds with HTRA1 inhibitor;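 active = mean inhibition over three repeats above a set limit taken from the earlier primary screen, cut at about 37% in these data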;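 also: 0% = HTRA1 with DMSO and 100% = wells lacking HTRA1; inhibitors block probe binding so polarization drops and inhibition rises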
BSA probe FL = interferes with TAMRA-BSA probe, flagging TCR-CD3 hits; shares compounds with TCR CD3 inh; TAMRA-labeled BSA probe fluorescence counterscreen; inhibition, % at 9.4 µM; 1,200 compounds, 10% hits; AID 652035; in the data active = inhibition above about 23%;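 also: 0% = buffer low control and 100% = reference high control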
TCR-CD3 conf = TCR-CD3 interaction inhibition, confirmation; shares compounds with TCR CD3 inh; TAMRA-labeled TCR probe fluorescence binding assay; inhibition, % at 9.4 µM; 1,200 compounds, 48% hits
rCAG bind conf = r(CAG) RNA repeat binding, confirmation; shares compounds with rCAG RNA binder; TO-PRO-1 dye displacement fluorescence; inhibition, % at 3 µM; 4,300 compounds, 70% hits; AID 652065;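 active = inhibition above a per-plate cutoff, the mean inhibition of sample wells plus 3 SD, cut at about 35% in these data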;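 also: loss of TO-PRO-1 fluorescence as compound displaces dye from 1x1 AA loop RNA; 0% = DMSO only wells and 100% = 100 µM mitoxantrone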
dCAG dye counter = DNA CAG dye complex inhibition counter-screen | shares compounds with rCAG RNA binder | d(CAG) DNA oligo TO-PRO-1 dye displacement, fluorescence | inhibition, % at 3 µM | 4,300 compounds, 94% hits | AID 652068;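 active = inhibition above its plate's cutoff, the mean test-well inhibition plus 3 SD, cut at about 4.8% in these data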;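 also: 0% = DNA dye mix with DMSO and 100% = 100 µM mitoxantrone; hits displace the dye from DNA and so lower well fluorescence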
mABHD4 conf = confirmation of mouse ABHD4 inhibitors. inhibition, % at 8.92 µM. purified mABHD4, FP-Rh probe fluorescence polarization. shares compounds with mABHD4 FP. 1,800 compounds, 55% hits;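 active = mean inhibition across replicates above the hit cutoff set in the primary screen, cut at about 30% in these data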;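 also: 0% = wild-type ABHD4 with DMSO and 100% = catalytically dead S159A mutant with DMSO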
* marks the source's active call; other numbers are inactive results; / = not tested or not shown. Rule as the data show it, unless noted: active = inhibition above about 19%; inactive = the rest.

SMILES | SIAE primary | TCR CD3 inh | HTRA1 inhibitor | rCAG RNA binder | mABHD4 FP | HTRA1 inh conf | mABHD4 conf | others
Cc1ccnn1CC(=O)N/N=C/c1c[nH]c2ccccc12 | -1.8 | 5.2 | 6.8 | -1.2 | 1.9 | / | /
O=C(O)c1ccc(N=Nc2c(O)ccc3ncccc23)cc1 | 0.5 | -13.8 | 38.5* | 7.2 | 72.7* | 28.7 | 79.9*
CC1=C(C(=O)OC2CCCCC2)C(c2ccc(C)o2)C2=C(CCCC2=O)N1 (stereo unspecified) | 3.6 | -7.7 | -1.6 | 3.2 | -12.9 | / | /
CC1CCCC(C)N1/N=C/c1ccc(O)c(O)c1 (stereo unspecified) | 5.7 | 23.3* | 43.3* | 6.3 | 36.5* | 29.1 | 11.8 | BSA probe FL=-1.0;TCR-CD3 conf=20.2*
Cc1cc(SCC(=O)c2ccc(O)c(O)c2)nc2ccccc12 | 16.0 | 29.3* | 53.7* | 35.2* | 38.5* | 69.2* | 19.7 | BSA probe FL=-11.0;TCR-CD3 conf=24.4*;rCAG bind conf=53.8*;dCAG dye counter=23.4*
CN(C)N1C(N)=C(C#N)C(c2ccccc2)C2=C1CCCC2=O (stereo unspecified) | 1.6 | 2.0 | 2.5 | -2.0 | -1.6 | / | /
Cc1cc(F)ccc1S(=O)(=O)Nc1ccccc1C(=O)Nc1ccccc1-c1nc2ccccc2[nH]1 | / | / | -117.4 | / | / | / | /
O=C(COc1ccccc1)N=C1SC2CS(=O)(=O)CC2N1CCc1ccccc1 (stereo unspecified) | -3.4 | -4.2 | 3.8 | -1.0 | 2.1 | / | /
COc1ccccc1C(CNC(=O)c1ccc(NS(=O)(=O)c2ccc3c(c2)OCCO3)cc1)N(C)C (stereo unspecified) | 5.5 | -2.2 | -3.1 | -2.0 | -3.2 | / | /
C=C1c2cccc(O)c2C(O)=C2C(=O)[C@]3(O)C(O)=C(C(N)=O)C(=O)[C@@H](N(C)C)[C@@H]3[C@@H](O)[C@H]12 | 68.7* | 52.5* | 53.4* | 84.7* | 79.1* | 30.2 | 26.4 | BSA probe FL=-7.7;TCR-CD3 conf=4.3;rCAG bind conf=24.0;dCAG dye counter=9.8*
CN=c1scc(-c2ccccc2F)n1/N=C/c1ccc[nH]1 | -3.1 | -10.5 | 27.4 | 10.5 | -1.0 | / | /
C/C(=N/NC(=O)c1cc(O)c(O)c(O)c1)c1ccc([N+](=O)[O-])cc1 | 13.0 | 54.8* | 76.0* | 14.0 | 31.8* | 57.5* | 25.7 | BSA probe FL=-11.4;TCR-CD3 conf=35.7*
Cc1ccc(S(=O)(=O)/N=C2\C=C(Nc3cccc(C(=O)O)c3)C(=O)c3ccccc32)c(C)c1 | 15.5 | -0.2 | 57.9* | 75.5* | 47.3* | 62.7* | 101.0* | rCAG bind conf=82.6*;dCAG dye counter=50.0*
O=C(CSc1n[nH]c(-c2ccccc2)n1)c1ccc(O)c(O)c1 | 11.1 | 8.8 | 72.3* | 12.8 | 34.4* | 66.5* | 12.9
FC(F)(F)c1ccc2c(c1)C1C=CCC1C(c1ccncc1)N2 (stereo unspecified) | 9.8 | -19.0 | 51.6* | 44.1* | 38.8* | 58.7* | 13.2 | rCAG bind conf=2.7;dCAG dye counter=2.0
O=C(NCc1ccccn1)C1Nc2ccc(C(F)(F)F)cc2C2C=CCC12 (stereo unspecified) | 15.6 | -5.6 | 45.2* | 27.6 | 31.8* | 4.3 | 3.6
O=C(CSc1nc2ccccc2o1)NC(=O)NCc1ccccc1 | 3.0 | -0.1 | -14.1 | 4.1 | -3.4 | / | /
CCOC(=O)Cc1csc(NC(=O)NC2(C(F)(F)F)Oc3cc(Cl)c(Cl)cc3O2)n1 | -0.7 | 6.0 | 37.1* | 1.0 | 30.2* | 64.2* | 12.7
Cc1[nH]n2c(=O)cc(-c3ccc([N+](=O)[O-])cc3)nc2c1-c1ccccc1 | 10.3 | 4.0 | 40.2* | 91.3* | 48.0* | 87.4* | 72.0* | rCAG bind conf=86.7*;dCAG dye counter=63.5*
COc1ccc(N/N=C(/N=Nc2nc(C)cc(=O)[nH]2)c2ccccc2)cc1 | 9.4 | -3.3 | 70.8* | 8.9 | 40.2* | 76.4* | 41.7*
COc1ccc(NC(=O)c2ccccc2-c2ccccc2C(=O)O)cc1 | 1.0 | -6.6 | 7.2 | 1.7 | 8.9 | / | /
O=C1C(NS(=O)(=O)c2cccs2)=C(N2CCN(c3cccc(C(F)(F)F)c3)CC2)C(=O)c2ccccc21 | 3.0 | 0.2 | 44.9* | 25.9 | 43.2* | 69.5* | 69.9*
Cc1c(Br)c(=O)oc2c(Br)c(O)c(O)cc12 | 13.3 | 25.0* | 64.1* | 17.8 | 50.7* | 82.8* | 53.1* | BSA probe FL=-9.3;TCR-CD3 conf=17.4
O=C(O)c1cccc(S(=O)(=O)N(Cc2ccccc2)c2ccccc2Cl)c1 | -2.6 | -8.4 | -3.8 | 29.9 | 3.8 | / | /
Cc1ccc(OCC(=O)c2cc(C)c(C)cc2C)c([N+](=O)[O-])n1 | -1.0 | -4.6 | 0.7 | 13.9 | 0.1 | / | /
SMILES | SIAE primary | TCR CD3 inh | HTRA1 inhibitor | rCAG RNA binder | mABHD4 FP | HTRA1 inh conf | mABHD4 conf | others
CNc1ccc(Br)cc(C(=O)/C=C/c2cc(OC)ccc2OC)c1=O | 17.2* | 16.4 | 38.7* | 42.8* | 37.6* | 9.3 | 40.4* | rCAG bind conf=38.1*;dCAG dye counter=16.3*
COc1cccc(N2CCN(CC(=O)NCc3ccc(Cl)cc3)CC2)c1 | -0.2 | / | / | 0.6 | 2.0 | / | /
CN(C)C(=S)NCc1ccccc1 | -4.6 | 0.4 | 3.3 | -2.4 | 2.2 | / | /
CN(Cc1ccccc1)c1ccc(C(CC(N)=O)NC(=O)c2ccc(Br)cc2)cc1[N+](=O)[O-] (stereo unspecified) | -9.6 | 2.3 | -39.7 | 9.4 | -17.3 | / | /
CCOc1ccccc1N1CCN(C2=C(NS(=O)(=O)c3cccs3)C(=O)c3ccccc3C2=O)CC1 | 12.5 | 0.8 | 63.2* | 8.6 | 48.4* | 67.5* | 61.7*
Oc1ccc(/C=N/Nc2ccnc3cc(Cl)ccc23)cc1O | 13.5 | 10.5 | 42.3* | 23.7 | 34.9* | 71.7* | 62.7*
CC(C)(C)n1cnc2cc(NCc3cccs3)ccc21 | 5.0 | 3.3 | -2.6 | -5.5 | 1.2 | / | /
O=C(c1ccccc1)c1coc2c1C(=O)c1ccccc1C2=O | -4.1 | -5.9 | 30.6 | 1.6 | 5.0 | / | /
Cc1ccc(C)c(/C=C/C(=O)c2ccccc(=O)c2O)c1 | 11.2 | 11.0 | 54.2* | 38.9* | 37.9* | 59.1* | 24.5 | rCAG bind conf=22.8;dCAG dye counter=10.3*
CCOC(=O)C1=c2s/c(=C\c3ccncc3)c(=O)n2C(N)=C(C(=O)OC)C1c1ccncc1 (stereo unspecified) | 6.3 | 0.8 | -3.8 | 0.6 | -3.6 | / | /
CCCCn1c(NC(=O)CC)c(C#N)c2nc3ccccc3nc21 | 3.1 | -2.7 | 0.9 | 14.2 | 0.1 | / | /
Cc1ccc(S(=O)(=O)/N=C2\C=C(Nc3cccc(C(=O)O)c3)C(=O)c3ccccc32)cc1 | 3.9 | -0.2 | 52.3* | 47.1* | 32.9* | 29.9 | 61.9* | rCAG bind conf=16.1;dCAG dye counter=4.7*
O=C(O)c1ccccc1NS(=O)(=O)c1ccc(N/N=C/c2ccc(O)c(O)c2)c([N+](=O)[O-])c1 | -1.3 | 18.9* | 66.5* | 92.5* | 81.2* | 142.6* | 99.9* | BSA probe FL=6.4;TCR-CD3 conf=42.9*;rCAG bind conf=90.6*;dCAG dye counter=70.0*
